Measured values reported in PubChem BioAssay AID493069 (Broad Institute, 2011).
“And” between values parts separate entries of the source, which are not always exact repeats. Equal entries are not always repeated. Inconclusive results are not listed. The source made the active and inactive calls.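 How the source made its calls: active means growth-curve midpoint potency at or below a set limit tied to the top tested dose, or full inhibition throughout; inconclusive means flat partial inhibition between 30 and 70%, or poor fit; inactive means the rest.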

System: not listed separately
Assay: growth inhibition of resistant C. albicans with fluconazole, dose response, antifungal resistance reversal project, CaCi-8 resistant strain, dry powder, set 6 (AID 493069)
Conditions: C. albicans CaCi-8 + fluconazole, Alamar Blue, 48 h; at 2.6 µM (top of the series)
In short: (§1)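 Assay system: Candida albicans CaCi-8, fluconazole-resistant clinical isolate / Measured by: Alamar Blue fluorescence, excitation 544 nm, emission 590 nm / Schedule: compound exposure 48 h 37 °C, Alamar Blue 2 h RT / Measure: relative fungal growth from fluorescence / Medium: MOPS-buffered RPMI 1640 defined medium plus Pen/Strep / Probe or stimulus: fluconazole at 8 µg/mL in the growth medium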

| Compound | growth change, negative = inhibition |
| --- | --- |
| COc1ccc2c(c1)c1nc3n(c(=O)c1n2CC(=O)N1CCC(C)CC1)CCS3 | -12.4% (inactive) |

Same assay, conditions: C. albicans CaCi-8 + fluconazole, Alamar Blue, 48 h; at 26 µM (top of the series)

| Compound | growth change, negative = inhibition |
| --- | --- |
| O=C(Cn1c2ccccc2c2nc3n(c(=O)c21)CCCS3)c1ccc(F)cc1 | -20.3% (inactive) |
| O=C(Cn1c2ccc(F)cc2c2nc3n(c(=O)c21)CCS3)N1CCCCCC1 | -36.1% (inactive) |
| CCN(CC)C(=O)Cn1c2ccccc2c2nc3n(c(=O)c21)CCS3 | 10.7% (inactive) |
| O=C(Cn1c2ccccc2c2nc3n(c(=O)c21)CCS3)NCCc1ccc(Cl)cc1 | -16.6% (inactive) |
| O=C(Cn1c2ccc(F)cc2c2nc3n(c(=O)c21)CCS3)N1CCCCC1 | -17% (inactive) |
| O=C(Cn1c2ccc(F)cc2c2nc3n(c(=O)c21)CCS3)N1CCCC1 | -25.5% (inactive) |
| CCN(CC)C(=O)Cn1c2ccc(F)cc2c2nc3n(c(=O)c21)CCS3 | 3.38% (inactive) |

System: C. albicans CaCi-8 + fluconazole, Alamar Blue, 48 h
Assay: as above
Conditions: not given
In short: as §1

| Compound | AC50 |
| --- | --- |
| O=c1c2[nH]c3ccc(F)cc3c2nc2n1CCS2 | 5.76 µM |
| COC(=O)Cn1nc(-c2ccc(Cl)cc2)c2ccccc21 | 15.8 µM |
| O=C(Cn1c2ccccc2c2nc3n(c(=O)c21)CCS3)N1CCCC1 | 1.43 µM and 6.75 µM |
| O=C(Cn1c2ccccc2c2ccncc21)N1CCCCC1 | 26.2 µM |
| O=C(Cn1c2ccccc2c2nc3n(c(=O)c21)CCS3)N1CCOCC1 | 4.83 µM |
| COC(=O)Cn1nc(-c2ccccc2)c2ccccc21 | 4.99 µM |
| CC1CCN(C(=O)Cn2c3ccccc3c3nc4n(c(=O)c32)CCS4)CC1 | 5.56 µM |
| O=C(O)Cn1nc(-c2ccccc2)c2ccccc21 | > 26 µM (inactive) |
| O=c1c2[nH]c3ccccc3c2nc2n1CCS2 | 17.6 µM |
| CC1CCN(C(=O)Cn2c3ccc(F)cc3c3nc4n(c(=O)c32)CCCS4)CC1 | 22.9 µM |
| COC(=O)Cn1nc(-c2ccc(C)cc2)c2ccccc21 | 13.8 µM |
| O=C(Cn1c2ccccc2c2nc3n(c(=O)c21)CCS3)N1CCCCC1 | 3.88 µM |
